Bioassay records deposited in PubChem by Sanford-Burnham Center for Chemical Genomics.
Not all results are given here.
Apaf-1 act – activators of human Apaf-1 apoptosome. Apaf-1 apoptosome caspase-3 activation, DEVD-Rh110 fluorescence; stronger effect = lower value. activity change, negative = activation, % at 20 µM. 330,000 compounds, 0.31% hits;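 active = activity change at or below -40% at 20 µM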
Target sequence (O14727 whole entry, looked up): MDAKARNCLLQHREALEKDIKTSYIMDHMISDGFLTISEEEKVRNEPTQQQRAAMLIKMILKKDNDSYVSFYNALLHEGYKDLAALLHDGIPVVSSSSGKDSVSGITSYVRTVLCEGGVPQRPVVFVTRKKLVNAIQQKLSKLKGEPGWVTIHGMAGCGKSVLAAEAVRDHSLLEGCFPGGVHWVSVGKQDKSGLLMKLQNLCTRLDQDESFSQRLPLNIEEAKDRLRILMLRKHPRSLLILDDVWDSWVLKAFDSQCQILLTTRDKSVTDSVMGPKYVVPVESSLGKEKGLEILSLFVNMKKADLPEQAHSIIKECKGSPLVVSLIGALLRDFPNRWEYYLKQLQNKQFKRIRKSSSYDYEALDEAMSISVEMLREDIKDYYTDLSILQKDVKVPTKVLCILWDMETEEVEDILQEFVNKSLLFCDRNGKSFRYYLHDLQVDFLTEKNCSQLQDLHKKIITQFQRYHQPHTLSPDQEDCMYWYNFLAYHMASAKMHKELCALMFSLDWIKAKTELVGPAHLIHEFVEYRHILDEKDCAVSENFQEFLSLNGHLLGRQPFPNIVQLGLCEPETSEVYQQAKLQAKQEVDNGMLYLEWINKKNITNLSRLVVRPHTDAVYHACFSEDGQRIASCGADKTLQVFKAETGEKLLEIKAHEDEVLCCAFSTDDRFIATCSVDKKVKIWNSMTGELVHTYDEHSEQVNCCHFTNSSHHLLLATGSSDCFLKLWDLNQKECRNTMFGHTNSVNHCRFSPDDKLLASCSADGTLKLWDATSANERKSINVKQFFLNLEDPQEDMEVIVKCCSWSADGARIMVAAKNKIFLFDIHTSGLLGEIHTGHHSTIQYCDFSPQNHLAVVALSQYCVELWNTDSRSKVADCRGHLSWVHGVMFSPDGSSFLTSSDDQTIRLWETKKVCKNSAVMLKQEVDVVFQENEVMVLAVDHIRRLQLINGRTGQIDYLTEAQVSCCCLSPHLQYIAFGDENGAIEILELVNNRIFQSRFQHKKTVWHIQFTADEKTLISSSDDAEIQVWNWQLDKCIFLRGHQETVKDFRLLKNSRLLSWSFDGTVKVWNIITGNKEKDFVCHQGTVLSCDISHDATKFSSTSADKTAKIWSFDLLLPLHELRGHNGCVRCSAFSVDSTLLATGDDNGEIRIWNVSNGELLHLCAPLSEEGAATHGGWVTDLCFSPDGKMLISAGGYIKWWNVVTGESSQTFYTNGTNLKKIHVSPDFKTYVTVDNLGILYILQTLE
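System: Reconstituted apoptosome of Apaf-1, cytochrome c, caspase-9, procaspase-3 | Reagent: dATP, cytochrome c, and (Z-DEVD)2-Rh110 caspase-3 substrate | Times: 30 min compound preincubation and 50 min reaction, both room temperature | Detection: Caspase-3-released Rh110 fluorescence, 540 nm emission, 480 nm excitation | Measure: Caspase-3 activity via Apaf-1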
Rh110 act interf – counter-screen for Apaf-1 activators: fluorescence interference; shares compounds with Apaf-1 act; Rh110 fluorescence interference, quenched caspase reaction, Ex480/Em540; fluorescence interference (activity change), % at 20 µM, hits read low; 980 tested, under 10 active;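 active = mean activity change at or below -40% when tested at 20 µM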
Apaf-1 act conf2 – confirmation of human Apaf-1 activators; reconstituted apoptosome caspase-3 activity, DEVD-Rh110 fluorescence; stronger effect = lower value; 980 compounds, 5% hits; AID 504617; shares compounds with Apaf-1 act; activity change, negative = activation, % at 20 µM;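 active = mean activity change at or below -40%, meaning activation of 40% or more, at 20 µM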
Apaf1 act interf – shows fluorescence interference in the Apaf-1 activator assay format | EC50, µM | shares compounds with Apaf-1 act | fluorescence interference counterscreen | 55 tested, under 10 active; call rule not given here
The depositor's hits bear a star.

How did CC(=O)N1CCc2c(sc(NC(=O)C3CC3)c2-c2nc3ccccc3s2)C1 do in these assays?
Apaf-1 act: 72

Results for CN1CCN(c2ccc(S(=O)(=O)N3CCCCC3)cc2NC(=O)/C=C/c2ccc(Cl)c([N+](=O)[O-])c2)CC1 ?
Apaf-1 act: 51

What do the screens show for `Cc1ccc(S(=O)(=O)/N=C2\C=C(Nc3ccc(O)cc3)C(=O)c3ccccc32)cc1`?
Apaf-1 act: 96

Results for CCN1CCN(c2ccc(S(=O)(=O)N3CCCCC3)cc2NC(=O)/C=C/c2ccc(OC(F)F)cc2)CC1 ?
Apaf-1 act: 52

How did CCc1ccccc1OCC(=O)Nc1ccc(N2CCCC2)cc1C do in these assays?
Apaf-1 act: 43

What do the screens show for `c1cc2c3c(cccc3c1)NC1(CCC3(CC1)Nc1cccc4cccc(c14)N3)N2`?
Apaf-1 act: 40

What do the screens show for `COc1cccc(-c2[nH]nc3c2C(c2ccsc2)C(C#N)=C(N)O3)c1` (centres undefined)?
Apaf-1 act: 60

What do the screens show for `C=C(C)C(=O)Nc1cccc(C2=NOC3(C2)C[C@@H](C(N)=O)N(C(=O)/C(C)=C/C)C3)c1` (some centres undefined)?
Apaf-1 act: -288*; Rh110 act interf: -1; Apaf-1 act conf2: -120*; Apaf1 act interf: >100

Results for O=C(C1CCCN(S(=O)(=O)c2cnc[nH]2)C1)N1CCN(Cc2ccccc2)CC1 (centres undefined) ?
Apaf-1 act: 40

What do the screens show for `CN(C)c1ccc(NC(=O)Oc2ccccc2)cc1`?
Apaf-1 act: 48

Results for CCc1ccccc1NC(=O)CCNS(=O)(=O)c1cc(Br)cnc1N ?
Apaf-1 act: 49

How did CCN(CC)C(=O)Cn1cc(S(=O)(=O)CC(=O)N2CCOCC2)c2ccccc21 do in these assays?
Apaf-1 act: -56*; Rh110 act interf: 12; Apaf-1 act conf2: 12

How did COc1ccccc1N1C(=O)N(C(C)=O)C2C1Nc1ccccc1N2C (centres undefined) do in these assays?
Apaf-1 act: 83

What do the screens show for `NC(N)=N/N=C/c1ccc(OCc2ccccc2Cl)cc1`?
Apaf-1 act: 43

How did Cc1cc(Cl)ccc1NC(=S)NC1CCCC1 do in these assays?
Apaf-1 act: -42*; Rh110 act interf: 12; Apaf-1 act conf2: 23

How did CCOC(=O)C1=C(COC(=O)c2ccc([N+](=O)[O-])s2)NC(=O)NC1C (centres undefined) do in these assays?
Apaf-1 act: 46

What do the screens show for `CCC(=O)N(CC)C1=C(O)c2ccccc2C(=O)C1=O`?
Apaf-1 act: 55

What do the screens show for `Cc1nc(SCc2ccccc2)c2oc3ccccc3c2n1`?
Apaf-1 act: -159*; Rh110 act interf: 16; Apaf-1 act conf2: 13

What do the screens show for `O=C(CSc1ccc2nnc(-c3ccccc3)n2n1)N1CCCCC1`?
Apaf-1 act: -113*; Rh110 act interf: 2; Apaf-1 act conf2: 9

Results for O=C(c1ccccc1)c1ccc2nc(-c3ccco3)c(-c3ccco3)nc2c1 ?
Apaf-1 act: 41

What do the screens show for `O=C(NC1CC1)c1cc2ccccc2o1`?
Apaf-1 act: -363*; Rh110 act interf: 1; Apaf-1 act conf2: -1

What do the screens show for `NC(=NCCCCCCN=C(N)/N=C(\N)Nc1ccc(Cl)cc1)/N=C(\N)Nc1ccc(Cl)cc1`?
Apaf-1 act: 76

How did O=C(CCSc1nc(-c2ccco2)cc(C(F)(F)F)n1)NCCN1CCOCC1 do in these assays?
Apaf-1 act: -56*; Rh110 act interf: 4; Apaf-1 act conf2: 5

Results for Fc1ccc(/C=N/Nc2nc3ccccc3[nH]2)cc1F ?
Apaf-1 act: -64*; Rh110 act interf: -4; Apaf-1 act conf2: 13

Results for CCCCCCNC(=O)N[C@@H](C(=O)NCCC[C@H]1CN2C(=NC[C@@H]2Cc2ccccc2)N1CCc1cccc(OC)c1)C(C)C ?
Apaf-1 act: 54

Results for CCC(C)(C)c1ccc(OCCCC[n+]2cccc(C)c2C)c(C(C)(C)CC)c1 ?
Apaf-1 act: 69

What do the screens show for `O=C1C(Nc2cccc(O)c2)=C(N2CCCCC2)C(=O)c2ccccc21`?
Apaf-1 act: 88

Results for CCOC(=O)C(NC(=O)c1ccccc1Cl)(Nc1ccc(C(F)(F)F)cc1)C(F)(F)F (centres undefined) ?
Apaf-1 act: -406*; Rh110 act interf: 5; Apaf-1 act conf2: 9

How did COc1ccccc1NC(=O)Nc1ccc(C(=O)N2CCCCC2)cc1 do in these assays?
Apaf-1 act: -80*; Rh110 act interf: -1; Apaf-1 act conf2: 13

What do the screens show for `CCC/C(=C1/c2ccccc2C(=O)N1c1ccccc1)c1cnc(OC)nc1`?
Apaf-1 act: 41

Results for Nc1ccc2nc(-c3ccccc3)c(-c3ccccc3)nc2c1 ?
Apaf-1 act: 65

What do the screens show for `COC(=O)C1=C(C)N(Cc2ccccc2)C(=NCCc2ccccn2)N[C@H]1c1cccc(C(F)(F)F)c1`?
Apaf-1 act: 48

Results for Cc1ccc(NC2=CC(=O)C(=O)c3ccccc32)c(C)c1 ?
Apaf-1 act: 87

What do the screens show for `NC(=O)c1cc(N)ccc1N1CCCC1`?
Apaf-1 act: 44

How did CC1=NN(c2ccccc2)C(=O)/C1=C\c1cn(CCC#N)nc1-c1ccc(Cl)cc1 do in these assays?
Apaf-1 act: 80

Results for CC(=O)c1ccc(NC2=C(N3CCOCC3)C(=O)c3ccccc3C2=O)cc1 ?
Apaf-1 act: 80

How did O=C(Nc1nc2ccsc2c(=O)s1)c1ccco1 do in these assays?
Apaf-1 act: -136*; Rh110 act interf: 0; Apaf-1 act conf2: -56*; Apaf1 act interf: >100

Results for CSc1ccccc1NC(=O)c1cc(-c2ccc3c(c2)OCO3)on1 ?
Apaf-1 act: -197*; Rh110 act interf: 10; Apaf-1 act conf2: 8

What do the screens show for `C/C(=N\NC(=O)c1nnn(-c2nonc2N)c1-c1cccs1)c1ccc(C)cc1`?
Apaf-1 act: -44*; Rh110 act interf: 8; Apaf-1 act conf2: 7

How did COc1ccc(C(=O)CN2C(=O)c3ccccc3C2=O)cc1 do in these assays?
Apaf-1 act: -165*; Rh110 act interf: 10; Apaf-1 act conf2: 11

Results for CC1=NN(c2ccc(C(=O)O)cc2)C(=O)/C1=C/c1ccc(-c2ccccc2F)o1 ?
Apaf-1 act: 58

How did CCN(CC)CCOC(=O)c1ccc(N/C=C(/C#N)c2nc(-c3cccc(OC)c3)cs2)cc1 do in these assays?
Apaf-1 act: 55

How did CCCCOc1cc(NCc2ccccc2)c2ncn(C(C)C)c2c1 do in these assays?
Apaf-1 act: 61

Results for CC(C)(CS(=O)(=O)[O-])NC(=O)CC[N+](C)(C)CCO ?
Apaf-1 act: -598*; Rh110 act interf: 8; Apaf-1 act conf2: -128*; Apaf1 act interf: >100

What do the screens show for `COc1ccc(C2CC(=O)N3CN(c4ccc(C)c(Cl)c4)CSC3=C2C#N)cc1` (centres undefined)?
Apaf-1 act: 47
